Screening data from PubChem BioAssay.
The entries come from a sample that favours hits as a whole.
HUVEC prolif 384: blocks proliferation of human endothelial cells; HUVEC proliferation, CellTiter-Glo luminescence, 72 h; stronger effect = lower value; viability, % at 10 µM (by protocol); hit rate 1.1% among 86,000; AID 648;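 active = viability at or below 30%; inactive = viability above 30%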;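 also: 100% = median luminescence of DMSO-only cell control wells on each plate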
HCT116 PTEN-null: growth suppressors of cells with PTEN tumor suppressor deletion; HCT116 PTEN-null viability, CellTiter-Glo, 60 h; stronger effect = lower value; viability, % at 10 µM; hit rate 1.2% among 140,000;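 active = viability at or below a set limit, 4 SD under the median of all tested compounds, cut at about 3.7% in these data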;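 also: PTEN knockout HCT116 line with beta catenin targeted HCT116 as companion control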
bCat KO growth: beta-catenin-lacking colon tumor cell growth suppression; hit rate 1.5% among 140,000; HCT116 beta-catenin knockout viability, CellTiter-Glo, 60 h; stronger effect = lower value; viability, % at 10 µM;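 active = viability at or under a set limit, the compound median less 4 SD, cut at about 6% in these data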;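 also: 0% = Hyamine 1622 control at 20 µM and 100% = untreated cell control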
H69AR growth 86K: growth inhibitors of human H69AR lung tumor cells | H69AR lung tumor viability, ATP luminescence, 72 h; stronger effect = lower value | viability, % at 10 µM | hit rate 6% among 85,000;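 active = viability at or below 40%; inactive = viability above 40%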;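 also: multidrug resistant small cell line overexpressing MRP-1 efflux transporter; 100% = mean luminescence of untreated control wells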
Lung fibro prol: blocks proliferation of human lung fibroblasts. LL 47 human lung fibroblast viability, ATP luminescence; stronger effect = lower value. viability, % at 10 µM. hit rate 1.1% among 85,000. AID 719;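 active = viability at or below 50% in the single dose screen; inactive = viability above 50%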;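 also: compound exposure lasted 72 h before the ATP readout; 100% = median luminescence of untreated cell-only wells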
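Test system: LL 47 human lung fibroblasts / Quantity: 1,150 cells in each well / Medium: IMEM growth medium with 15% fetal bovine serum / Incubation: 72 h compound exposure at 37 °C after overnight plating / Detection: CellTiter-Glo luminescence measuring cellular ATP / Read-out: % viability versus median cells-only luminescence / Benchmarks: cell-only wells, no compound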
* = called active by the depositor; / = no result given.

SMILES | HUVEC prolif 384 | HCT116 PTEN-null | bCat KO growth | H69AR growth 86K | Lung fibro prol
c1ccc2c(CSCCc3ccncc3)cccc2c1 | 85 | 78 | 72 | 34* | 103
O=C(NCC1CCCO1)c1c(O)c2cccc3c2n(c1=O)CCC3 (configuration not stated) | / | 90 | 90 | / | /
O=C(CSc1ncc(-c2ccc(F)cc2)n1Cc1ccco1)Nc1ccc2c(c1)OCO2 | 63 | 69 | 65 | 25* | 101
COc1ccc(CN2CCN(c3cc(C)nc4c5c(C)cc(C)nc5nn34)CC2)cc1F | 69 | / | / | 68 | 77
CCCCOCCCNS(=O)(=O)c1ccccc1 | 88 | 102 | 100 | 99 | 98
Cc1ccc(-n2c(C)cc(C(=O)CSc3n[nH]c(N)n3)c2C)cc1 | 89 | 60 | 48 | 32* | 88
COc1cc(/C=C(/C#N)C(=O)Nc2ccc(C)cc2)ccc1Oc1nc(Cl)ncc1F | / | 66 | 68 | / | /
CCn1ncc(C2=NOC(C(=O)NCc3ccc(OC)cc3)C2)c1C (configuration not stated) | 64 | 37 | 36 | 21* | 103
CCCCN(CC)S(=O)(=O)c1ccc(C(=O)Nc2nnc(-c3ccccc3Cl)o2)cc1 | 3.3* | 16 | 16 | 27* | 75
O=C(c1ccco1)N1CCN=C1SCc1ccc(F)cc1 | 102 | 108 | 115 | 106 | 107
CCOc1cc(-c2c(C)c(CC)nc(N)c2C#N)ccc1O | 92 | 79 | 90 | 36* | 96
COc1ccc(C(=O)Nc2ccc(Cl)cc2C(=O)NCc2ccco2)cc1 | 63 | 72 | 83 | 29* | 84
CC(C)n1cc(/C=C2/SC(=O)N(CC(=O)Nc3ccc4c(c3)OCO4)C2=O)c2ccccc21 | / | 54 | 35 | / | /
CCN(CC(=O)Nc1cc(C)nn1-c1nc(C)cc(C)n1)Cc1ccccc1 | 51 | 52 | 56 | 14* | 73
Cc1[nH]nc(N=CC2=C(O)CC(C)(C)CC2=O)c1-c1ccc(Cl)cc1 | 106 | 94 | 91 | 31* | 92
Fc1ccc(Sc2nc(-c3ccccc3)nnc2C(F)(F)F)cc1 | / | 2.1* | 4.1* | / | /
CCOc1ccc(S(=O)(=O)Nc2cc(OC)c(OC)cc2C(=O)O)cc1 | / | 101 | 98 | / | /
COc1ccc(N/N=C(\C=N\O)C(=O)c2ccc(OC)cc2)cc1 | 38* | 22 | 19 | 26* | 53
Nn1c(=O)c2ccccc2n2c(SCc3ccc(C(F)(F)F)cc3)nnc12 | / | 76 | 82 | / | /
O=C(Nc1ccncc1)C1CCCN(S(=O)(=O)c2cccc3cccnc23)C1 (configuration not stated) | 67 | 23 | 23 | 24* | 57
COc1ccc(NC(=O)CN2CCN(C3c4ccccc4-c4ccccc43)CC2)cc1 | 82 | 73 | 81 | 78 | 96
COc1cc(/C=C(\C#N)C(=O)NC2CCCCC2C)ccc1OS(=O)(=O)c1ccc(C)cc1 (configuration not stated) | / | 1.0* | 0.8* | / | /
CC(C)(C)S(=O)c1cccs1 (configuration not stated) | 117 | 95 | 92 | 102 | 101
COc1cccc(C(=O)NCC(=O)N/N=C/c2cccs2)c1 | / | 101 | 96 | / | /
COc1cc(OC)cc(C(=O)Nc2cc(NC(=O)c3ccco3)ccc2OC)c1 | 84 | 88 | 90 | 37* | 94
SMILES | HUVEC prolif 384 | HCT116 PTEN-null | bCat KO growth | H69AR growth 86K | Lung fibro prol
COc1cc(C(=O)Oc2ccccc2/C=N/NC(=O)c2ccc(Cl)cc2)cc(OC)c1OC | / | 6 | 7 | / | /
COc1ccc(NC(=O)CSc2nnc(-c3cccs3)n2-c2ccccc2)cc1 | 21* | 51 | 52 | 46 | 39*
Cc1ccc(C(O)(c2ccccc2)c2ccccc2C(C)N(C)C)c(C)c1 (configuration not stated) | / | 1.8* | 3.5* | / | /
Cc1ccc2c(C)c(C(=O)N(Cc3cccs3)C3CCS(=O)(=O)C3)oc2c1 (configuration not stated) | 74 | 78 | 82 | 81 | 90
CCC1(C(=O)c2ccc(Cl)cc2)C2c3ccccc3OC(=O)C21C(=O)Nc1ccccc1 (configuration not stated) | / | 92 | 93 | / | /
CC1(C)CC(=O)C(C=Nc2ccc(Cl)cn2)=C(O)C1 | 96 | 91 | 82 | 103 | 91
COC(=O)c1cc(OC)c(OC)cc1NC(=O)Cn1nnc(-c2ccccc2Cl)n1 | 58 | 84 | 78 | 35* | 93
COc1ccc(S(=O)(=O)Nc2ccccc2OC)cc1NC(=O)c1cc2ccccc2oc1=O | / | 59 | 64 | / | /
CCCc1[nH][nH]c(=O)c1C(c1cccc(Cl)c1)C(C#N)C#N (configuration not stated) | 57 | 103 | 93 | 17* | 90
O=C(Cc1cccs1)NCCSc1c(-c2ccc(Cl)cc2)[nH]c2ccccc12 | / | 12 | 4.7* | / | /
O=C(Nc1ccc2oc(-c3ccccc3Cl)nc2c1)c1cncc(Br)c1 | 17* | 66 | 75 | 18* | 66
COc1cc2c(cc1OC)C(c1ccc(-c3ccccc3Cl)o1)=NCC2 | 68 | 17 | 16 | 30* | 82
CCC(=O)Nc1cccc(-c2cnc3ccccc3n2)c1 | 107 | 104 | 107 | 77 | 103
CCOC(=O)c1ccccc1NC(=O)CSc1nnnn1C | 100 | 98 | 98 | 86 | 101
CCCn1c(=N)n(CCOCCOCCn2c(=N)n(CCC)c3ccccc32)c2ccccc21 | 95 | / | / | 67 | 100
CCCNC(=O)CSc1nnc(-c2ccccc2Br)n1-c1cccc(C(F)(F)F)c1 | / | 89 | 80 | / | /
CCN(CC)S(=O)(=O)c1ccc(NC2CCCc3ccccc32)nc1 (configuration not stated) | 90 | 0.5* | 0.6* | 87 | 94
Cc1ccc(-n2nc(C)c3c(C)c(CCC(=O)NCc4ccco4)c(C)nc32)cc1 | 87 | 68 | 78 | 42 | 100
CCOC(=O)c1ccc(N2C(=O)C=CC2=O)cc1 | 12* | 110 | 97 | 1.9* | 4.3*
O=C(COc1ccccc1)n1nc(-c2ccc(Cl)cc2)nc1NCc1ccco1 | 58 | 62 | 45 | 12* | 74
O=C(CSc1nnnn1-c1ccc2c(c1)OCO2)NCc1cccs1 | 98 | 75 | 65 | 66 | 103
N#Cc1c(NC(=O)CSc2nnc(-c3ccccc3O)n2-c2ccccc2)sc2c1CCCC2 | 87 | 56 | 59 | 49 | 99
Cn1c(C(=O)N2CCN(Cc3ccc4c(c3)OCO4)CC2)cc2c(=O)n(C)c3ccccc3c21 | 82 | 36 | 33 | 38* | 92
O=C(Nc1ccc(O)c(-c2nc3ccccc3o2)c1)C1(c2ccc(Br)cc2)CCCC1 | / | 63 | 68 | / | /
